Here are results for one compound from ChEMBL document CHEMBL5033998, “Discovery of DDO-2213 as a Potent and Orally Bioavailable Inhibitor of the WDR5-Mixed Lineage Leukemia 1 Protein-Protein Interaction for the Treatment of MLL Fusion Leukemia” (J Med Chem, 2021).

Molecules are shown by their SMILES.

Data set [1] deals with Histone-lysine N-methyltransferase 2A (Homo sapiens, UniProt Q03164). The data set can be described thus: Inhibition of MLL1 (unknown origin) in human MV4-11 cells assessed as decrease in Hoxa9 mRNA level at 1 to 10 uM measured after 7 days by RT-PCR analysis. The following applies: dose 1-10 µM, time 7.0 day.
Data set [2] can be described thus: AUC (0 to infinity) in Sprague-Dawley rat at 2 mg/kg, iv measured upto 24 hrs by LC-MS/MS analysis. As to conditions: in vivo. It counts as ADME, organism-based. Also noted: route intravenous, dose 2 mg/kg, time <=24.
Data set [3] is described as follows: Toxicity in Balb/c nude mouse xenografted with human MV4-11 cells assessed as tolerability at 40 to 120 mg/kg, po administered daily for 21 days relative to control. It counts as organism-based. The following applies: in vivo, 504 h. The essentials:
(§1)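 Nude BALB/c females bearing MV4-11 xenografts, dosed orally each day for 21 days at 40, 80 or 120 mg/kg, saline vehicle controls (6 mice/group); body weight recorded every other day.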

In data set [4] the target is Histone-lysine N-methyltransferase 2A/WDR5 (Homo sapiens, UniProt P61964). In words: Inhibition of MLL1-WDR5 (unknown origin) protein-protein interaction using Thr-FAM as probe by fluorescence polarization competition assay. The essentials: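 Competitive FP with WDR5 and 10mer-Thr-FAM probe in 100 mM KH2PO4, 25 mM KCl, 0.01% Triton X-100, pH 6.5; read at λex 485 ± 25 nm, λem 535 ± 25 nm. IC50 from three independent replicates ± SD.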
On the technique in general: Polarisation of emitted light reports the rotation of a fluorescent probe.

For data set [5], the system named is MV4-11. In words: Antitumor activity against human MV4-11 cells xenografted in Balb/c nude mouse assessed as tumor growth inhibition at 80 mg/kg, po administered daily for 21 days relative to control. It counts as functional. As to conditions: MV4-11, po, 504 h, time 21 day, read-out: TGI. The essentials:
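Female BALB/c nude mice (6–8 weeks) given ~5 × 10^6 MV4-11 cells in 0.2 mL PBS into the flank; at 100–150 mm3 randomized (6/group) to vehicle (0.9% saline) or 40, 80, 120 mg/kg oral (hydrochloride salt) daily for 21 days. Volume = length × width²/2 every other day; GI% = [1 − (TVt − TV0)/(CVt − CV0)] × 100%.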
In general terms: A xenograft is tissue or cells of one species grown in another, often human tumour cells in immunodeficient mice.

Data set [6] is described as follows: Oral bioavailability in Sprague-Dawley rat at 10 mg/kg measured upto 24 hrs by LC-MS/MS analysis. It is filed as ADME, organism-based. As to conditions: in vivo. The essentials: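 Bioavailability from paired rat groups (male SD, n = 3 each): 10 mg/kg oral vs 2 mg/kg i.v.; plasma sampled to 24 h and measured by LC-MS/MS.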
Data set [7] in a line: Cmax in Sprague-Dawley rat at 10 mg/kg, po measured upto 24 hrs by LC-MS/MS analysis. It is filed as ADME, organism-based. Also noted: route oral, dose 10 mg/kg, time <=24. The following applies: in vivo. The essentials:
(§2)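 Male SD rats, 6–8 weeks, 220 ± 30 g; single oral dose 10 mg/kg (n = 3). Plasma sampled at 0, 0.25, 0.5, 1, 2, 4, 6, 8 and 24 h, stored at −80 °C, quantified by LC-MS/MS; parameters reported as mean ± SEM.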

The nature of data set [8]: Toxicity in Balb/c nude mouse xenografted with human MV4-11 cells assessed as body weight loss at 40 to 120 mg/kg, po administered daily for 21 days relative to control. The following applies: in vivo, 504 h. It is filed as organism-based. The essentials:
as §1

Data set [9] can be described thus: Half life in Sprague-Dawley rat at 10 mg/kg, po measured upto 24 hrs by LC-MS/MS analysis. It is filed as ADME, organism-based. As to conditions: in vivo. The essentials:
as §2

Chain of Histone-lysine N-methyltransferase 2A (Q03164 1-2718 limits assumed): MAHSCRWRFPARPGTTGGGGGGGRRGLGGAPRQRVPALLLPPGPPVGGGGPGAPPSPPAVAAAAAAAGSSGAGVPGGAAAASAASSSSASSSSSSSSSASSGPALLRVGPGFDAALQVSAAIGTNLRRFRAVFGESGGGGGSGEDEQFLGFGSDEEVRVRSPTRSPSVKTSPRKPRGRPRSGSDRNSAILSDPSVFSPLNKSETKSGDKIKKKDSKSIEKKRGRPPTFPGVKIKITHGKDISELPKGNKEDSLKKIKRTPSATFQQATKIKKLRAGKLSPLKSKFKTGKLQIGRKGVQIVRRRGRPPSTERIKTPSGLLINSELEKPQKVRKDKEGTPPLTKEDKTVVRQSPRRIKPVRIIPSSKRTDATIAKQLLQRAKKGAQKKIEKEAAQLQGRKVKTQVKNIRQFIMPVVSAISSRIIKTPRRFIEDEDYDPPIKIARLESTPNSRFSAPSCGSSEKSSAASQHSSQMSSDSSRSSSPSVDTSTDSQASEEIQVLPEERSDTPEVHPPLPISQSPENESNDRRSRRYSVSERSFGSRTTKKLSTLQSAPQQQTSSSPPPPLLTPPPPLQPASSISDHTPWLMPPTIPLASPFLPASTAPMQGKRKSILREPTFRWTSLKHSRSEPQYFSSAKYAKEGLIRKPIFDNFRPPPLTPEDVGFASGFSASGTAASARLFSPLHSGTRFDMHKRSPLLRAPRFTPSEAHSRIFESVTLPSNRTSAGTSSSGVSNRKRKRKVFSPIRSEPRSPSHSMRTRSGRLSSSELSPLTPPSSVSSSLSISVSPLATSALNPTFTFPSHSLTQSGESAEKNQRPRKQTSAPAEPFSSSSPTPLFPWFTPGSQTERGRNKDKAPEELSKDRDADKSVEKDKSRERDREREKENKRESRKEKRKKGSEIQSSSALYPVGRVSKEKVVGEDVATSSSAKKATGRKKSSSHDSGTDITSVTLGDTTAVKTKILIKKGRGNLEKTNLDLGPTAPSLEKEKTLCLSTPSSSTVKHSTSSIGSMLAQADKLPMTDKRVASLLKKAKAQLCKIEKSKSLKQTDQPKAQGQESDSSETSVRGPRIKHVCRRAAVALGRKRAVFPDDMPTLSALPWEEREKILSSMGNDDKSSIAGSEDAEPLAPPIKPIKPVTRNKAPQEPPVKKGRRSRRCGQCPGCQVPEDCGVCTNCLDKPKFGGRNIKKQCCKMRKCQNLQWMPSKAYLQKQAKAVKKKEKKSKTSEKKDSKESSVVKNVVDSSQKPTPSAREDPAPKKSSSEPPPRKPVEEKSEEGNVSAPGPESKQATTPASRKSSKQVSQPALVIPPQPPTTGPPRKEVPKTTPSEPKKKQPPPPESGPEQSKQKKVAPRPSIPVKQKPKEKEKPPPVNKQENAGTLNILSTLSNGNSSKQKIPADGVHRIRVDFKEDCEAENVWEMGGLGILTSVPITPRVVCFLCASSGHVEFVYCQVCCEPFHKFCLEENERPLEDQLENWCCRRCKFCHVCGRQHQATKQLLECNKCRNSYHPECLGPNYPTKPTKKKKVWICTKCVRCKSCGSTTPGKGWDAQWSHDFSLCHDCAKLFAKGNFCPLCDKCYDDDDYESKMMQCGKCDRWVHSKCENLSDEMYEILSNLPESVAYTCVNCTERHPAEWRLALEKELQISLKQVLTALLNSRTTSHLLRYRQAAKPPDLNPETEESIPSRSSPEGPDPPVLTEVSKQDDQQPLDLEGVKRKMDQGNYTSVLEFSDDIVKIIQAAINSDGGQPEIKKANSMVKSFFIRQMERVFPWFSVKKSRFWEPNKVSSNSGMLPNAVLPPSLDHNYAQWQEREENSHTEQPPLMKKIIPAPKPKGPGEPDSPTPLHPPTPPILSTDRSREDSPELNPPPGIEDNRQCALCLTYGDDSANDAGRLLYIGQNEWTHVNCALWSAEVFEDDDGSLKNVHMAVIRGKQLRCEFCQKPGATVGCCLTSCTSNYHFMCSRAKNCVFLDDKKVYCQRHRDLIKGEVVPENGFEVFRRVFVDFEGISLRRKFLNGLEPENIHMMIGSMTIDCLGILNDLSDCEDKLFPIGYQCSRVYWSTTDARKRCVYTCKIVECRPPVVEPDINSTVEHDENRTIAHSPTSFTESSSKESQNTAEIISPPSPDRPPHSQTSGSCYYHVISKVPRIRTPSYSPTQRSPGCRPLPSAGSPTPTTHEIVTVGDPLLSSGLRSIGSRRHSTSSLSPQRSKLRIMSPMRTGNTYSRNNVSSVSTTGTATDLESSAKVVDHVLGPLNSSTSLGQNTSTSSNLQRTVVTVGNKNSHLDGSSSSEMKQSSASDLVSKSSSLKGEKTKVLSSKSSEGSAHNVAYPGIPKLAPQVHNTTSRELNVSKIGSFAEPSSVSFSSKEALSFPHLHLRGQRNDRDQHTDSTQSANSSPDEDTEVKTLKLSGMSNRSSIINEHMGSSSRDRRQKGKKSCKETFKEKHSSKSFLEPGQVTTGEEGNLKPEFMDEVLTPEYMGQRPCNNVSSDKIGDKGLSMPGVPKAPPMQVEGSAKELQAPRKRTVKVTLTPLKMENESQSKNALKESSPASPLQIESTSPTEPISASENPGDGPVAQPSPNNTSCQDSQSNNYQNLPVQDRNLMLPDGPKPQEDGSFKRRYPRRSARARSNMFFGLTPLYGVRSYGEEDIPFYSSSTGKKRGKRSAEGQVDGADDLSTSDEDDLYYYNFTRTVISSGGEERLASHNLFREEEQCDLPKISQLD
Chain of Histone-lysine N-methyltransferase 2A (Q03164 2719-3969 limits assumed): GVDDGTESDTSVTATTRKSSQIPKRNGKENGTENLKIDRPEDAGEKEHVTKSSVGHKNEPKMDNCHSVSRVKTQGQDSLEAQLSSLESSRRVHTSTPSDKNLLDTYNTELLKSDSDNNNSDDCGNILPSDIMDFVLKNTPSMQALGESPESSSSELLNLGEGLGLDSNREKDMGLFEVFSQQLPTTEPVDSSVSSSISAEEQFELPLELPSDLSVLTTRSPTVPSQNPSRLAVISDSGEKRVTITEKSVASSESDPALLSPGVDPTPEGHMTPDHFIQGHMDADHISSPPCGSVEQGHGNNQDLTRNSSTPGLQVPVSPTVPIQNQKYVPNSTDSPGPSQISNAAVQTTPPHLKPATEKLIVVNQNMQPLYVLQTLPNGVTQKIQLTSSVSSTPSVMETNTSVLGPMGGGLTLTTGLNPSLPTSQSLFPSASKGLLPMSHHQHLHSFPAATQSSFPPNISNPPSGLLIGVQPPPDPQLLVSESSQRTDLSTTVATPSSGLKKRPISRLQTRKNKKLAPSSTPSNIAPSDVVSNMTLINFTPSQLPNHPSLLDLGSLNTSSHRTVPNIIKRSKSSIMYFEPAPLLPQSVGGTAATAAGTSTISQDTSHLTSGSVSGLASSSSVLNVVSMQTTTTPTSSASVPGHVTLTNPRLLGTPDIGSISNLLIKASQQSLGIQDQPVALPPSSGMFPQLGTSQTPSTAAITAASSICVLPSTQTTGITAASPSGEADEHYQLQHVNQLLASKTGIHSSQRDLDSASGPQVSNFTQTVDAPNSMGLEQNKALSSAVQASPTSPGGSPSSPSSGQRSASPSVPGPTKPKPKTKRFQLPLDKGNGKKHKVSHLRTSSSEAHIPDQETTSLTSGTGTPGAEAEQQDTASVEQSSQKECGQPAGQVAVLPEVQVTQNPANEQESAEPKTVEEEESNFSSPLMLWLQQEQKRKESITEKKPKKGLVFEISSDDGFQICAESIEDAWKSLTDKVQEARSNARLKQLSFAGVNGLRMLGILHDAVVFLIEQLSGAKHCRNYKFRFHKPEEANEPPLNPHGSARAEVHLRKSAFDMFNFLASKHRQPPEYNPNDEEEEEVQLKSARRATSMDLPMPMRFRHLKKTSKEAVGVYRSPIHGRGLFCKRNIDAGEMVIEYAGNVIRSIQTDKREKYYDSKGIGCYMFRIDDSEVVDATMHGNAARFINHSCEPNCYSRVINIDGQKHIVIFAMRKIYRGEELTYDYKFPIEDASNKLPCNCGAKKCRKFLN

Regarding `CN1CCN(c2cc(F)c(-c3ccc(C(=O)N(C)C)cc3)cc2Nc2ncnc(Cl)c2N)CC1`, the inhibition result in [1] is “Dose-Dependent Effect”. The total exposure AUC(0-inf) – broadly, the area under the concentration-time curve extrapolated to infinity – in [2] amounted to 424 ng·h/mL. Besides, the Activity result in data set [3] and in data set [8] was “Non-Toxic” throughout. The half-inhibitory concentration (IC50) (in general, the concentration at which inhibition is half-maximal) in data set [4] was 29 nM. The inhibition in vivo at 80 mg/kg in data set [5] was found to be 53.6%. For the same compound, in data set [6], the bioavailability (as a rule, dose-corrected exposure relative to a reference, in per cent) was 82.1%. For the same compound, the highest concentration (Cmax) (commonly the highest concentration seen after dosing) in [7] was determined as 159 ng/mL. The half-life (as a rule, the time needed for the level to fall by half in the phase considered) in data set [9] is 4.94 h.
